In ChEMBL document CHEMBL3797186, “Single Residue Substitutions That Confer Voltage-Gated Sodium Ion Channel Subtype Selectivity in the NaV1.7 Inhibitory Peptide GpTx-1” (J Med Chem, 2016):
Positions of bridges follow the written chain, without caps; N, C: chain ends. Residues, ends and D or L forms follow the SMILES beside them.

Assays:
[1] = biological target: Sodium channel protein type 5 subunit alpha (Homo sapiens, UniProt Q14524); assay: Inhibition of human Nav1.5 expressed in HEK293 cells assessed as inward peak current by ion-works quattro patch clamp electrophysiology method; type: cell-based
Method in brief: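 Stable HEK293 line expressing human NaV1.5, recorded by population patch clamp on the IonWorks Quattro.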

[2] = biological target: Sodium channel protein type 9 subunit alpha (Homo sapiens, UniProt Q15858); assay: Inhibition of human Nav1.7 expressed in HEK293 cells assessed as inward peak current by ion-works quattro patch clamp electrophysiology method; type: cell-based
Sodium channel protein type 9 subunit alpha, sequence (Q15858 whole entry): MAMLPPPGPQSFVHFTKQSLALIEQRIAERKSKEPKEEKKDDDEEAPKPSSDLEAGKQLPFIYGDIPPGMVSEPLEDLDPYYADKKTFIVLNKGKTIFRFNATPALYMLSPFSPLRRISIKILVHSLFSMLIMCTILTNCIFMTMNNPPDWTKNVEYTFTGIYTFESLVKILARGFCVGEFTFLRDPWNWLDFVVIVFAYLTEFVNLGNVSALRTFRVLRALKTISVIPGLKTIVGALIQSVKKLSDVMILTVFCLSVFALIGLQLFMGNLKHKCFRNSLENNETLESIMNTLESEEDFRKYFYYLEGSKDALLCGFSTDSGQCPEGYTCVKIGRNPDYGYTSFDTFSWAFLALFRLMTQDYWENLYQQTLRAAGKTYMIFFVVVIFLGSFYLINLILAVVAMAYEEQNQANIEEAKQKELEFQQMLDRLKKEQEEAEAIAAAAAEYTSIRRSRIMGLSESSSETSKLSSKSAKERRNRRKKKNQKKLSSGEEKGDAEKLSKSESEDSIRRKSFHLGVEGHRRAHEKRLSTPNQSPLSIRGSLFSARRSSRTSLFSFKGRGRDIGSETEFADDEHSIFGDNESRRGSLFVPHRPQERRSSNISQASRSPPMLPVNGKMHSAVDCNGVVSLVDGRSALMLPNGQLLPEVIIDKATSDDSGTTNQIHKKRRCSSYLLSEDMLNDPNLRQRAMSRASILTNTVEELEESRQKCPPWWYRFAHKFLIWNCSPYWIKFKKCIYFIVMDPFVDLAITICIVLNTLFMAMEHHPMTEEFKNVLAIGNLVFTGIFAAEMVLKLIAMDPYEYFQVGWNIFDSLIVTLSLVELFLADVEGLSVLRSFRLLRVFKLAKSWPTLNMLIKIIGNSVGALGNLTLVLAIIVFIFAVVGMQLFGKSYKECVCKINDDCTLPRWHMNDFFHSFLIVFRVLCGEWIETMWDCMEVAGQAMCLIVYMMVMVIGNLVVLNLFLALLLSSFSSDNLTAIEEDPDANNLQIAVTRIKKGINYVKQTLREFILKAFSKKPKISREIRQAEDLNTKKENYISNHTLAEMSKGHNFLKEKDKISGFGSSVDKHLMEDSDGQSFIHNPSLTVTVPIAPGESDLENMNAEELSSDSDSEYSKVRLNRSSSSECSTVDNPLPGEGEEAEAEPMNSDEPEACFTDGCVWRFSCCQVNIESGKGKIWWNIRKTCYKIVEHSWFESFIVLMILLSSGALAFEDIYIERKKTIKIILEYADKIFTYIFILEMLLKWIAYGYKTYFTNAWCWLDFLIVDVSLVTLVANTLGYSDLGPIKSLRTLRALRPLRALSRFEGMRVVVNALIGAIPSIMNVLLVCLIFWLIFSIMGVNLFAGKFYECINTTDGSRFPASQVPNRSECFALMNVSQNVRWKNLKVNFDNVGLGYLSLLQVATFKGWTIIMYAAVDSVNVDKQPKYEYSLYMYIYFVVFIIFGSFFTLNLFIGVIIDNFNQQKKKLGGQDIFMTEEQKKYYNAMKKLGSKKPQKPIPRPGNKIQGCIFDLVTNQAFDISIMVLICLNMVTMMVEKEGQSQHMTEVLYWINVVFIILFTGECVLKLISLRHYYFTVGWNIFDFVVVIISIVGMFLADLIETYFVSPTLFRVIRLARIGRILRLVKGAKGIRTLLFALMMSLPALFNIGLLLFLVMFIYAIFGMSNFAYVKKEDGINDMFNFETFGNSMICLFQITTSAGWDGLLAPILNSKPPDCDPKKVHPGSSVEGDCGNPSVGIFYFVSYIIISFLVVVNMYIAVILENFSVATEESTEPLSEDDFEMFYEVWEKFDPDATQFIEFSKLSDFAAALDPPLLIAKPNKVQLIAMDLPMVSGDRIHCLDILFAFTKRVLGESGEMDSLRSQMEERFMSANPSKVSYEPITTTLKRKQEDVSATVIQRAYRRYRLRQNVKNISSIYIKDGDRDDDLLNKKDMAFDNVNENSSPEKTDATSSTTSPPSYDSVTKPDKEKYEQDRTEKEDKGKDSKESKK

Sodium channel protein type 5 subunit alpha, sequence (Q14524 whole entry): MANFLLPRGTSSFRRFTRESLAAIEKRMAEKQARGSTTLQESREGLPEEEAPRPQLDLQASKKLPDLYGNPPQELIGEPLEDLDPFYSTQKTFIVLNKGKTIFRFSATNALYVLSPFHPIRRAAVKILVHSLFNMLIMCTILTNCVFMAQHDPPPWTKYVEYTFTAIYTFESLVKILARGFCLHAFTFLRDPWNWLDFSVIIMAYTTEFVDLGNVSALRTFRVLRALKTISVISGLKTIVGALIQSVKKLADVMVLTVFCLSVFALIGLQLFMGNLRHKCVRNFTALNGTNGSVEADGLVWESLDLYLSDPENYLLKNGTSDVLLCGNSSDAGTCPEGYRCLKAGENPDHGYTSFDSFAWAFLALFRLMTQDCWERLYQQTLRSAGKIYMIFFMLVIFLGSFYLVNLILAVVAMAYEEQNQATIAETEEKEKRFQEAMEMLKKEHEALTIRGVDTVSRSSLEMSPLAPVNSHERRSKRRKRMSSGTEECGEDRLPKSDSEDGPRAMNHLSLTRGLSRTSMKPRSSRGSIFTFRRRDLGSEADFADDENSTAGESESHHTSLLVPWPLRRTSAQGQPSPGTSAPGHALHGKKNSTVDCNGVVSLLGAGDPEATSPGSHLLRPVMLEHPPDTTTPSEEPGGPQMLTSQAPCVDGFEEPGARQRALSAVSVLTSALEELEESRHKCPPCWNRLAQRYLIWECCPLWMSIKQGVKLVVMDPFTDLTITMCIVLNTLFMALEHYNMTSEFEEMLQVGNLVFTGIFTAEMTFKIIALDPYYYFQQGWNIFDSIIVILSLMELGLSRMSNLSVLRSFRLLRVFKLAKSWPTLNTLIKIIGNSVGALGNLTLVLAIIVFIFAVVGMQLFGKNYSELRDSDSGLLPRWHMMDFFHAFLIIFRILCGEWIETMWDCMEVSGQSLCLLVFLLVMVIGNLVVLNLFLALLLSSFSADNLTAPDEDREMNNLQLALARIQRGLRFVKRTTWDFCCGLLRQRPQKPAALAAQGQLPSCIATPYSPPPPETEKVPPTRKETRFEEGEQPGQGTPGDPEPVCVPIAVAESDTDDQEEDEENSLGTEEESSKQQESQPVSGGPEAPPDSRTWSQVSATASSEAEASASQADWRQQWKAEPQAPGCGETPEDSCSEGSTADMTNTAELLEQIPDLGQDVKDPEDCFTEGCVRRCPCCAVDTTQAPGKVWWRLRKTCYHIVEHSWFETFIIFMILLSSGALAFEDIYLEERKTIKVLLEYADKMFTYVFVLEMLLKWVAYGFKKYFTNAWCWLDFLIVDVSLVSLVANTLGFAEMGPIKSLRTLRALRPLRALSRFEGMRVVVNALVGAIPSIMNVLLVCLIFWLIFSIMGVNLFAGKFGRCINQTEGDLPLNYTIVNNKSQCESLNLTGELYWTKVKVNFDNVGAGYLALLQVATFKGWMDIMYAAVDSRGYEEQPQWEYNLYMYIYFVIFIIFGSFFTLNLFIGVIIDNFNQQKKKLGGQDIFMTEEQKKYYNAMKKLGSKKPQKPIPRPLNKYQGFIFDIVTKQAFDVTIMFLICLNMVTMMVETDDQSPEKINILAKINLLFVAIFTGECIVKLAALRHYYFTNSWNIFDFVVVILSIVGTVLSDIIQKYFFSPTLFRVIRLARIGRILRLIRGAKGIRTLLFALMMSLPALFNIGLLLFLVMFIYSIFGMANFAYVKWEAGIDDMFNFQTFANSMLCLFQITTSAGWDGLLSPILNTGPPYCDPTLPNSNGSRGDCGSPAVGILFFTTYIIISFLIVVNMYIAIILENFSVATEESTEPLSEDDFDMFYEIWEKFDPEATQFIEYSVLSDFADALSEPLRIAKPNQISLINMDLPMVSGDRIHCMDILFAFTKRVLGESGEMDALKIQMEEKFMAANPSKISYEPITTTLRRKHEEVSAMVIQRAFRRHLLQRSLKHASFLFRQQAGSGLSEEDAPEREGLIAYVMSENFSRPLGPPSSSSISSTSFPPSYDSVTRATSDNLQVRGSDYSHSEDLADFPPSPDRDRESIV

| SMILES | IC50 [1] [nM] | IC50 [2] [nM] |
| --- | --- | --- |
| CSCC[C@@H]1NC(=O)[C@H](Cc2ccccc2)NC(=O)CNC(=O)[C@H](CC(C)C)NC(=O)[C@@H](NC(=O)[C@@H](N)CC(=O)O)CSSC[C@@H]2NC(=O)[C@@H]3CSSC[C@@H](C(=O)N[C@@H](CCCCN)C(=O)N[C@@H](Cc4ccc(O)cc4)C(=O)N[C@H](C(=O)N[C@@H](Cc4ccccc4)C(N)=O)C(C)C)NC(=O)[C@H](Cc4c[nH]c5ccccc45)NC(=O)[C@H](CCCCN)NC(=O)[C@H](Cc4cnc[nH]4)NC(=O)[C@H]([C@@H](C)O)NC(=O)[C@H](CCCNC(=N)N)NC(=O)[C@H](CO)NC(=O)[C@H](CSSC[C@H](NC(=O)[C@H](CCCCN)NC(=O)[C@H](CCCNC(=N)N)NC1=O)C(=O)N[C@@H](CCCCN)C(=O)N1CCC[C@H]1C(=O)N[C@@H](CC(=O)O)C(=O)N[C@@H](CC(N)=O)C(=O)N[C@@H](CC(=O)O)C(=O)N[C@@H](CCCCN)C(=O)N3)NC(=O)[C@H](C(C)C)NC(=O)[C@H](CC(C)C)NC(=O)[C@H](CC(N)=O)NC(=O)[C@@H]1CCCN1C(=O)[C@H](CCCNC(=N)N)NC2=O (H-DCLGFMRKCKPDNDKCCRPNLVCSRTHKWCKYVF-NH2; disulfide 2-17, 9-23, 16-30) | > 5000 | 230 |
| CC[C@H](C)[C@@H]1NC(=O)[C@@H]2CSSC[C@@H]3NC(=O)[C@H](C(C)C)NC(=O)[C@H](CC(C)C)NC(=O)[C@H](CC(N)=O)NC(=O)[C@@H]4CCCN4C(=O)[C@H](CCCNC(=N)N)NC(=O)[C@H](CSSC[C@H](NC(=O)[C@@H](N)CC(=O)O)C(=O)N[C@@H](CC(C)C)C(=O)NCC(=O)N[C@@H](Cc4ccccc4)C(=O)N[C@@H](CCSC)C(=O)N[C@@H](CCCNC(=N)N)C(=O)N[C@@H](CCCCN)C(=O)N2)NC(=O)[C@H](CSSC[C@@H](C(=O)N[C@@H](CCCCN)C(=O)N[C@@H](Cc2ccc(O)cc2)C(=O)N[C@H](C(=O)N[C@@H](Cc2ccccc2)C(N)=O)C(C)C)NC(=O)[C@H](Cc2c[nH]c4ccccc24)NC(=O)[C@H](CCCCN)NC(=O)[C@H](Cc2cnc[nH]2)NC(=O)[C@H](CCCNC(=N)N)NC(=O)[C@H](CCCNC(=N)N)NC(=O)[C@H](CO)NC3=O)NC(=O)[C@H](CCCCN)NC(=O)[C@H](CC(=O)O)NC(=O)[C@H](CC(N)=O)NC(=O)[C@H](CC(=O)O)NC(=O)[C@@H]2CCCN2C1=O (H-DCLGFMRKCIPDNDKCCRPNLVCSRRHKWCKYVF-NH2; disulfide 2-17, 9-23, 16-30) | 3500 | 40 |
| CC[C@H](C)[C@@H]1NC(=O)[C@@H]2CSSC[C@@H]3NC(=O)[C@H](C(C)C)NC(=O)[C@H](CC(C)C)NC(=O)[C@H](CC(N)=O)NC(=O)[C@@H]4CCCN4C(=O)[C@H](CCCNC(=N)N)NC(=O)[C@H](CSSC[C@H](NC(=O)[C@@H](N)CC(=O)O)C(=O)N[C@@H](CC(C)C)C(=O)NCC(=O)N[C@@H](Cc4ccccc4)C(=O)N[C@@H](CCSC)C(=O)N[C@@H](CCCNC(=N)N)C(=O)N[C@@H](CCCCN)C(=O)N2)NC(=O)[C@@H](CSSC[C@@H](C(=O)N[C@@H](CCCCN)C(=O)N[C@@H](Cc2ccc(O)cc2)C(=O)N[C@H](C(=O)N[C@@H](Cc2ccccc2)C(N)=O)C(C)C)NC(=O)[C@H](Cc2c[nH]c4ccccc24)NC(=O)[C@H](CCCCN)NC(=O)[C@H](Cc2cnc[nH]2)NC(=O)[C@H](C)NC(=O)[C@H](CCCNC(=N)N)NC(=O)[C@H](CO)NC3=O)NC(=O)[C@H](CCCCN)NC(=O)[C@H](CC(=O)O)NC(=O)[C@H](CC(N)=O)NC(=O)[C@H](CC(=O)O)NC(=O)[C@@H]2CCCN2C1=O | > 5000 | 260 |
| CC[C@H](C)[C@@H]1NC(=O)[C@@H]2CSSC[C@@H]3NC(=O)[C@H](C(C)C)NC(=O)[C@H](CC(C)C)NC(=O)[C@H](CC(N)=O)NC(=O)[C@@H]4CCCN4C(=O)[C@H](CCCNC(=N)N)NC(=O)[C@H](CSSC[C@H](NC(=O)[C@@H](N)CC(=O)O)C(=O)N[C@@H](CC(C)C)C(=O)NCC(=O)N[C@@H](Cc4c[nH]c5ccccc45)C(=O)N[C@@H](CCSC)C(=O)N[C@@H](CCCNC(=N)N)C(=O)N[C@@H](CCCCN)C(=O)N2)NC(=O)[C@H](CSSC[C@@H](C(=O)N[C@@H](CCCCN)C(=O)N[C@@H](Cc2ccc(O)cc2)C(=O)N[C@H](C(=O)N[C@@H](Cc2ccccc2)C(N)=O)C(C)C)NC(=O)[C@H](Cc2c[nH]c4ccccc24)NC(=O)[C@H](CCCCN)NC(=O)[C@H](Cc2cnc[nH]2)NC(=O)[C@H]([C@@H](C)O)NC(=O)[C@H](CCCNC(=N)N)NC(=O)[C@H](CO)NC3=O)NC(=O)[C@H](CCCCN)NC(=O)[C@H](CC(=O)O)NC(=O)[C@H](CC(N)=O)NC(=O)[C@H](CC(=O)O)NC(=O)[C@@H]2CCCN2C1=O (H-DCLGWMRKCIPDNDKCCRPNLVCSRTHKWCKYVF-NH2; disulfide 2-17, 9-23, 16-30) | > 5000 | 200 |
| CC[C@H](C)[C@@H]1NC(=O)[C@@H]2CSSC[C@@H]3NC(=O)[C@H](C(C)C)NC(=O)[C@H](CC(C)C)NC(=O)[C@H](CCC(=O)O)NC(=O)[C@@H]4CCCN4C(=O)[C@H](CCCNC(=N)N)NC(=O)[C@H](CSSC[C@H](NC(=O)[C@@H](N)CC(=O)O)C(=O)N[C@@H](CC(C)C)C(=O)NCC(=O)N[C@@H](Cc4ccccc4)C(=O)N[C@@H](CCSC)C(=O)N[C@@H](CCCNC(=N)N)C(=O)N[C@@H](CCCCN)C(=O)N2)NC(=O)[C@H](CSSC[C@@H](C(=O)N[C@@H](CCCCN)C(=O)N[C@@H](Cc2ccc(O)cc2)C(=O)N[C@H](C(=O)N[C@@H](Cc2ccccc2)C(N)=O)C(C)C)NC(=O)[C@H](Cc2c[nH]c4ccccc24)NC(=O)[C@H](CCCCN)NC(=O)[C@H](Cc2cnc[nH]2)NC(=O)[C@H]([C@@H](C)O)NC(=O)[C@H](CCCNC(=N)N)NC(=O)[C@H](CO)NC3=O)NC(=O)[C@H](CCCCN)NC(=O)[C@H](CC(=O)O)NC(=O)[C@H](CC(N)=O)NC(=O)[C@H](CC(=O)O)NC(=O)[C@@H]2CCCN2C1=O (H-DCLGFMRKCIPDNDKCCRPELVCSRTHKWCKYVF-NH2; disulfide 2-17, 9-23, 16-30) | > 5000 | 1400 |
| CC[C@H](C)[C@@H]1NC(=O)[C@@H]2CSSC[C@@H]3NC(=O)[C@H](C(C)C)NC(=O)[C@H](CC(C)C)NC(=O)[C@H](CC(N)=O)NC(=O)[C@@H]4CCCN4C(=O)[C@H](CCCNC(=N)N)NC(=O)[C@H](CSSC[C@H](NC(=O)[C@@H](N)CC(=O)O)C(=O)N[C@@H](CC(C)C)C(=O)NCC(=O)N[C@@H](Cc4ccccc4)C(=O)N[C@@H](CCSC)C(=O)N[C@@H](CCCNC(=N)N)C(=O)N[C@@H](CCCCN)C(=O)N2)NC(=O)[C@H](CSSC[C@@H](C(=O)N[C@@H](CCCCN)C(=O)N[C@@H](Cc2ccc(O)cc2)C(=O)N[C@H](C(=O)N[C@@H](Cc2ccccc2)C(N)=O)C(C)C)NC(=O)[C@H](CCCNC(=N)N)NC(=O)[C@H](CCCCN)NC(=O)[C@H](Cc2cnc[nH]2)NC(=O)[C@H]([C@@H](C)O)NC(=O)[C@H](CCCNC(=N)N)NC(=O)[C@H](CO)NC3=O)NC(=O)[C@H](CCCCN)NC(=O)[C@H](CC(=O)O)NC(=O)[C@H](CC(N)=O)NC(=O)[C@H](CC(=O)O)NC(=O)[C@@H]2CCCN2C1=O (H-DCLGFMRKCIPDNDKCCRPNLVCSRTHKRCKYVF-NH2; disulfide 2-17, 9-23, 16-30) | > 5000 | > 5000 |
| CC[C@H](C)[C@@H]1NC(=O)[C@@H]2CSSC[C@@H]3NC(=O)[C@H](C(C)C)NC(=O)[C@H](CC(C)C)NC(=O)[C@H](CC(N)=O)NC(=O)[C@@H]4CCCN4C(=O)[C@H](CCCNC(=N)N)NC(=O)[C@H](CSSC[C@H](NC(=O)[C@@H](N)CC(=O)O)C(=O)N[C@@H](CC(C)C)C(=O)NCC(=O)N[C@@H](Cc4ccccc4)C(=O)N[C@@H](CCSC)C(=O)N[C@@H](CCCNC(=N)N)C(=O)N[C@@H](CCCCN)C(=O)N2)NC(=O)[C@H](CSSC[C@@H](C(=O)N[C@@H](CCCCN)C(=O)N[C@@H](Cc2ccc(O)cc2)C(=O)N[C@H](C(=O)N[C@@H](Cc2ccccc2)C(N)=O)C(C)C)NC(=O)[C@H](Cc2c[nH]c4ccccc24)NC(=O)[C@H](CCCCN)NC(=O)[C@H](Cc2cnc[nH]2)NC(=O)[C@H]([C@@H](C)O)NC(=O)[C@H](CCCNC(=N)N)NC(=O)[C@H](CO)NC3=O)NC(=O)[C@H](CCCCN)NC(=O)[C@H](CC(=O)O)NC(=O)[C@H](Cc2c[nH]c3ccccc23)NC(=O)[C@H](CC(=O)O)NC(=O)[C@@H]2CCCN2C1=O (H-DCLGFMRKCIPDWDKCCRPNLVCSRTHKWCKYVF-NH2; disulfide 2-17, 9-23, 16-30) | > 5000 | 80 |
| CC[C@H](C)[C@@H]1NC(=O)[C@@H]2CSSC[C@@H]3NC(=O)[C@H](C(C)C)NC(=O)[C@H](CC(C)C)NC(=O)[C@H](CC(N)=O)NC(=O)[C@@H]4CCCN4C(=O)[C@H](CCCNC(=N)N)NC(=O)[C@H](CSSC[C@H](NC(=O)[C@@H](N)CC(=O)O)C(=O)N[C@@H](CC(C)C)C(=O)NCC(=O)N[C@@H](Cc4ccccc4)C(=O)N[C@@H](CCCCN)C(=O)N[C@@H](CCCNC(=N)N)C(=O)N[C@@H](CCCCN)C(=O)N2)NC(=O)[C@H](CSSC[C@@H](C(=O)N[C@@H](CCCCN)C(=O)N[C@@H](Cc2ccc(O)cc2)C(=O)N[C@H](C(=O)N[C@@H](Cc2ccccc2)C(N)=O)C(C)C)NC(=O)[C@H](Cc2c[nH]c4ccccc24)NC(=O)[C@H](CCCCN)NC(=O)[C@H](Cc2cnc[nH]2)NC(=O)[C@H]([C@@H](C)O)NC(=O)[C@H](CCCNC(=N)N)NC(=O)[C@H](CO)NC3=O)NC(=O)[C@H](CCCCN)NC(=O)[C@H](CC(=O)O)NC(=O)[C@H](CC(N)=O)NC(=O)[C@H](CC(=O)O)NC(=O)[C@@H]2CCCN2C1=O (H-DCLGFKRKCIPDNDKCCRPNLVCSRTHKWCKYVF-NH2; disulfide 2-17, 9-23, 16-30) | > 5000 | > 5000 |
